Laboratory results: ChEMBL document CHEMBL2034955, “Thieno[3,2-b]thiophene-2-carboxylic acid derivatives as GPR35 agonists” (Bioorg Med Chem Lett, 2012)
Calls of active or inactive are those of the source. The rule behind the calls is not given here.

Tests used:
[1] = molecular target: T1, G-protein coupled receptor 35 (Homo sapiens, UniProt Q9HC97); assay: Agonist activity at GPR35 in human HT-29 cells by dynamic mass redistribution assay relative to zaprinast; type: functional, cell-based
[2] = molecular target: T1, G-protein coupled receptor 35; assay: Agonist activity at GPR35 in human U20S cells expressing beta-lactamase and Gal4-VP16 transcription factor assessed as beta arrestin translocation after 5 hrs by Tango assay; type: functional, cell-based, U2OS
Method in brief: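 Tango GPR35-bla U2OS cells seeded at 10,000/well and cultured overnight in DMEM with 10% dialyzed FBS. Ligand stimulation 5 h at 37 °C/5% CO2, then LiveBLAzer FRET B/G substrate loading for 2 h. EC50 from monophasic sigmoidal fit. Two independent runs, each in duplicate (n = 4).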

[3] = molecular target: T1, G-protein coupled receptor 35; assay: Agonist activity at GPR35 in human HT-29 cells by dynamic mass redistribution assay; type: functional, cell-based
[4] = molecular target: T1, G-protein coupled receptor 35; assay: Agonist activity at GPR35 in human U2OS cells expressing beta-lactamase and Gal4-VP16 transcription factor assessed as beta arrestin translocation after 5 hrs by Tango assay relative to zaprinast; type: functional, cell-based
Method in brief: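 Tango GPR35-bla U2OS cells seeded at 10,000/well and cultured overnight in DMEM with 10% dialyzed FBS. Ligand stimulation 5 h at 37 °C/5% CO2, then LiveBLAzer FRET B/G substrate loading for 2 h. […] EC50 from monophasic sigmoidal fit. Two independent runs, each in duplicate (n = 4).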

[5] = molecular target: T1, G-protein coupled receptor 35; assay: Agonist activity at GPR35 in human U20S cells expressing beta-lactamase and Gal4-VP16 transcription factor assessed as beta arrestin translocation at 100 uM after 5 hrs by Tango assay in the presence of ML-145; type: functional, cell-based; conditions: U2OS
Method in brief: (§1)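 Tango antagonist format in GPR35-bla U2OS cells. Agonist at a fixed dose was combined with varying ML-145 doses, followed by 5 h stimulation at 37 °C and 2 h FRET B/G substrate loading. Coumarin/fluorescein ratio read out, with IC50 derived. Two independent runs, each in duplicate (n = 4).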

[6] = molecular target: T1, G-protein coupled receptor 35; assay: Agonist activity at GPR35 in human U20S cells expressing beta-lactamase and Gal4-VP16 transcription factor assessed as beta arrestin translocation at 64 uM after 5 hrs by Tango assay in the presence of ML-145; type: functional, cell-based; conditions: U2OS; method in brief: as §1
[7] = molecular target: T1, G-protein coupled receptor 35; assay: Agonist activity at GPR35 in human HT-29 cells at 125 nM by dynamic mass redistribution assay in presence of CID 2745687; type: functional, cell-based
Method in brief: (§2)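 Native HT-29 cells seeded at 32,000/well and cultured overnight to confluence in McCoy's 5a with 10% FBS at 37 °C/5% CO2, washed twice and held in 1x HBSS for 1 h. CID 2745687 was pre-incubated 10 min at varying doses, then agonist added at a fixed dose. DMR amplitude read 10 min poststimulation, background corrected. Two independent runs, each in duplicate (n = 4).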

[8] = molecular target: T1, G-protein coupled receptor 35; assay: Agonist activity at GPR35 in human U20S cells expressing beta-lactamase and Gal4-VP16 transcription factor assessed as beta arrestin translocation at 10 uM after 5 hrs by Tango assay in the presence of ML-145; type: functional, cell-based; conditions: U2OS; method in brief: as §1
[9] = molecular target: T1, G-protein coupled receptor 35; assay: Agonist activity at GPR35 in human U20S cells expressing beta-lactamase and Gal4-VP16 transcription factor assessed as beta arrestin translocation at 20 uM after 5 hrs by Tango assay in the presence of ML-145; type: functional, cell-based; conditions: U2OS; method in brief: as §1
[10] = molecular target: T1, G-protein coupled receptor 35; assay: Agonist activity at GPR35 in human HT-29 cells at 250 nM by dynamic mass redistribution assay in presence of CID 2745687; type: functional, cell-based; method in brief: as §2
[11] = molecular target: T1, G-protein coupled receptor 35; assay: Agonist activity at GPR35 in human HT-29 cells assessed as receptor internalization at 12.5 uM after 1 hr by confocal microscopy; type: functional, cell-based
Method in brief: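 HT-29 cells treated 1 h with agonist in assay vehicle containing 0.1% DMSO (vehicle control), then permeabilized and immunostained with anti-GPR35 plus fluorescent secondary antibody. Internalization judged from confocal fluorescence images.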

[12] = molecular target: T1, G-protein coupled receptor 35; assay: Agonist activity at GPR35 in human HT-29 cells at 2 uM by dynamic mass redistribution assay in presence of CID 2745687; type: functional, cell-based; method in brief: as §2

T1 sequence (Q9HC97 whole entry, the tested form may be a part): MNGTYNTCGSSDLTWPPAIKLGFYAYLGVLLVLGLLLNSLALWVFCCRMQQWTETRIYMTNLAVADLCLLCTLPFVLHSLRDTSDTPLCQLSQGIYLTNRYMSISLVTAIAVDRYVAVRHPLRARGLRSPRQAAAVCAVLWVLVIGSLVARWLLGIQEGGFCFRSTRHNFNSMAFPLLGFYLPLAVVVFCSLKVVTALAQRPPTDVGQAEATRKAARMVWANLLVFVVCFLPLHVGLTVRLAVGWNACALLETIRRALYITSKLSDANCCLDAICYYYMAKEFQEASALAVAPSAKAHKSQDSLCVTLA

SMILES	Efficacy [1] [pm]	EC50 ([2]; read-out: EC50) [µM]	EC50 ([3]; read-out: EC50) [µM]	Efficacy [4] [%]	also measured
CCOC(=O)c1sc2c(Br)c(Br)sc2c1C(F)(F)F					EC50 ([2]; u2os): Not Active; EC50 ([3]; ht-29): Not Active
Cc1c(C(=O)O)[nH]c2c(-c3cccnc3)csc12	210	26.9	0.63	120	Activity [6]: inactive
O=C(O)c1sc2ccsc2c1O	159	340	9.78	64	
Cc1c(C(=O)O)[nH]c2c(C3CC3)csc12	228	119	8.37	35	
O=C(O)c1sc2c(Br)c(Br)sc2c1O	228	2.46	0.016	96	Activity [7]: inactive; Activity [8]: inactive; Activity [3]: Dose-dependent effect
Cc1c(C(=O)O)sc2c(Br)csc12	290	8.3	0.061	113	Activity [9]: inactive; Activity [3]: Dose-dependent effect; Activity [10]: inactive
Cc1c(C(=O)O)sc2c(C3CC3)csc12	262	52.4	0.95	101	
Cc1sc2c(C)c(C(=O)O)sc2c1Br	268	22.2	1.29	52	
O=C(O)c1sc2c(Br)csc2c1Cl	262	39.2	1.03	68	

Continued, in another order:

Efficacy [1] [pm]	EC50 ([2]; read-out: EC50) [µM]	EC50 ([3]; read-out: EC50) [µM]	Efficacy [4] [%]	SMILES	also measured
257	54.8	1.48	102	C#Cc1csc2c(C)c(C(=O)O)sc12	
232	17.6	0.26	107	Cc1c(C(=O)O)sc2c(-c3ccsc3)csc12	Activity [5]: inactive
202	> 500		> 60	O=C(O)c1cc(=O)c2ccccc2[nH]1 [TRANSTORINE]	EC50 ([3]; ht-29, read-out: EC50): 152 µM
290	87.5	5.3	77	Cc1c(C(=O)O)n(C)c2c(Br)csc12	
180	52.5	0.37	102	Cc1c(C(=O)O)sc2c(-c3cn[nH]c3)csc12	
246	504	2.63	46	O=C(O)c1sc2c(Br)csc2c1C1CC1	
222	113	11.8	24	Cc1c(C(=O)O)[nH]c2c(Br)csc12	
223	11.8	0.24	118	Cc1c(C(=O)O)sc2c(-c3cccnc3)csc12	Activity [11]: Active
232	36.5	0.7	52	Cc1c(C(=O)O)sc2c(Br)c(Br)sc12	Activity [12]: inactive; Activity [3]: Dose-dependent effect
230	31.1	0.51	52	O=C(O)c1sc2c(Br)c(Br)sc2c1C(F)(F)F	
